From ChEMBL document CHEMBL4184291, “Discovery of N-arylpyrroles as agonists of GPR120 for the treatment of type II diabetes” (Bioorg Med Chem Lett, 2018) come the findings set out here.

A short description of data set [1]: Stability of the compound in air assessed as oxidation. Type of data set: physicochemical.
In data set [2] the target is T1, Free fatty acid receptor 4 (Homo sapiens, UniProt Q5NUL3).
T1 sequence (Q5NUL3 whole entry): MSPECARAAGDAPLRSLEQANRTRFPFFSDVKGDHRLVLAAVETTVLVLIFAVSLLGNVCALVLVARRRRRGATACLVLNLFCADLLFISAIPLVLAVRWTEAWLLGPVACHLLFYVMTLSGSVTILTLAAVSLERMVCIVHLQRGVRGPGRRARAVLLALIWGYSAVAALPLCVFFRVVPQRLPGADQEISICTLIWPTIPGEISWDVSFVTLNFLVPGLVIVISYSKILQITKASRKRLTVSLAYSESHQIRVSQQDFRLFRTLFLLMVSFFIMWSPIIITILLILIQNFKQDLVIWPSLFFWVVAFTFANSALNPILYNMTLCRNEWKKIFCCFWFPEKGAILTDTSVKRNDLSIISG
The data set can be described thus: Agonist activity at recombinant human GPR120 short isoform expressed in HEK293 cells assessed as intracellular calcium flux measured for 300 secs at 1 sec time interval by Fluo-4 NW based FLIPR assay. It counts as functional, cell-based. The procedure, abridged: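 Human GPR120 calcium-flux assay in HEK-293 cells; values are averages of n > 2 runs, SEM < ±25%.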
For orientation: A change in cytosolic calcium serves as a functional read-out for many receptors and channels.

The target in a further data set is Cytochrome P450 3A4 (Homo sapiens, UniProt P08684). The data set can be described thus: Inhibition of CYP3A4 (unknown origin). Type of data set: ADME.
A further data set has as its target Cytochrome P450 2D6 (Homo sapiens, UniProt P10635). The data set can be described thus: Inhibition of CYP2D6 (unknown origin). It counts as ADME.
A further data set addresses T2, Cytochrome P450 1A2 (Homo sapiens, UniProt P05177).
T2 sequence (P05177 whole entry): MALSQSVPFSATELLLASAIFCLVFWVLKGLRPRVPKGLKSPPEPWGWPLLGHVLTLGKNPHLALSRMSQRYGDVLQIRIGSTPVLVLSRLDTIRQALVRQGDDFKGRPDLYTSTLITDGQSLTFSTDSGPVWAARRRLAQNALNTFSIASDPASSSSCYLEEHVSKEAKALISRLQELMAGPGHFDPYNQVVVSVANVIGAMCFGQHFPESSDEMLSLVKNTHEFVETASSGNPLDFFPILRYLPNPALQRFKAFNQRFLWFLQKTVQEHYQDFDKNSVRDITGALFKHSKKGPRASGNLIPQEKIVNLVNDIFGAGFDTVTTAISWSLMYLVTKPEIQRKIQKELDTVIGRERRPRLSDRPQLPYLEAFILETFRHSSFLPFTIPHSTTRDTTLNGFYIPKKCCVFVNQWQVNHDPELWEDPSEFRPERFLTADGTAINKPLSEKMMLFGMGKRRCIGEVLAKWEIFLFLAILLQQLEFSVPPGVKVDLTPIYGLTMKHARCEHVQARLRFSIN
Nature of the data set: Inhibition of CYP1A2 (unknown origin). Type of data set: ADME.

A further data set addresses Cytochrome P450 2C9 (Homo sapiens, UniProt P11712). The data set can be described thus: Inhibition of CYP2C9 (unknown origin). It counts as ADME.
The target in another data set is Cytochrome P450 2C19 (Homo sapiens, UniProt P33261). The data set can be described thus: Inhibition of CYP2C19 (unknown origin). Type of data set: ADME.
Data set [3] can be described thus: Half life in human liver microsomes. It counts as ADME, microsome. In general terms: Microsomes from liver hold many membrane-bound enzymes, among them those of drug oxidation.
Data set [4] can be described thus: Half life in mouse liver microsomes. It counts as ADME, microsome.
Data set [5] can be described thus: Half life in rat liver microsomes. Type of data set: ADME, microsome.
The nature of data set [6]: Protein binding in human plasma. It counts as ADME, cell-free. Particulars: read-out: PPB (converted).
A short description of data set [7]: Protein binding in mouse plasma. The conditions noted are these: read-out: PPB (converted). Type of data set: ADME, cell-free.
The nature of data set [8]: Protein binding in rat plasma. It counts as ADME, cell-free. The conditions noted are these: read-out: PPB (converted).
For data set [9], the system named is Mus musculus. Nature of the data set: Antiobesity activity in diet-induced obesity C57Bl6/J mouse model assessed as basal glucose level in plasma at 3 mg/kg qd for 15 days measured on day 15 post 6 hrs fasting (reference value: 187 +/- 24 mg/dL). It counts as functional.
The test system of data set [10] is Mus musculus. The data set can be described thus: Antiobesity activity in diet-induced obesity C57Bl6/J mouse model assessed as final glucose level in plasma at 3 mg/kg qd for 15 days measured on day 15 post 6 hrs fasting (reference value: 184 +/- 30 mg/dL). Type of data set: functional.
The subject of data set [11] is Mus musculus. The data set can be described thus: Antiobesity activity in diet-induced obesity C57Bl6/J mouse model assessed as change in plasma glucose level at 3 mg/kg qd for 15 days measured on day 15 post 6 hrs fasting. Type of data set: functional.
The test system of data set [12] is Mus musculus. Nature of the data set: Antiobesity activity in diet-induced obesity C57Bl6/J mouse model assessed as basal insulin level in plasma at 3 mg/kg qd for 15 days measured on day 15 post 6 hrs fasting (reference value: 16959 +/- 4943 pg/ml). Type of data set: functional.
The test system of data set [13] is Mus musculus. The data set can be described thus: Antiobesity activity in diet-induced obesity C57Bl6/J mouse model assessed as final insulin level in plasma at 3 mg/kg qd for 15 days measured on day 15 post 6 hrs fasting (reference value: 7304 +/- 2967 pg/ml). Type of data set: functional.
In data set [14] the test system is Mus musculus. The data set can be described thus: Antiobesity activity in diet-induced obesity C57Bl6/J mouse model assessed as change in plasma insulin level at 3 mg/kg qd for 15 days measured on day 15 post 6 hrs fasting. Type of data set: functional.

Cytochrome P450 2C9, sequence (P11712 whole entry): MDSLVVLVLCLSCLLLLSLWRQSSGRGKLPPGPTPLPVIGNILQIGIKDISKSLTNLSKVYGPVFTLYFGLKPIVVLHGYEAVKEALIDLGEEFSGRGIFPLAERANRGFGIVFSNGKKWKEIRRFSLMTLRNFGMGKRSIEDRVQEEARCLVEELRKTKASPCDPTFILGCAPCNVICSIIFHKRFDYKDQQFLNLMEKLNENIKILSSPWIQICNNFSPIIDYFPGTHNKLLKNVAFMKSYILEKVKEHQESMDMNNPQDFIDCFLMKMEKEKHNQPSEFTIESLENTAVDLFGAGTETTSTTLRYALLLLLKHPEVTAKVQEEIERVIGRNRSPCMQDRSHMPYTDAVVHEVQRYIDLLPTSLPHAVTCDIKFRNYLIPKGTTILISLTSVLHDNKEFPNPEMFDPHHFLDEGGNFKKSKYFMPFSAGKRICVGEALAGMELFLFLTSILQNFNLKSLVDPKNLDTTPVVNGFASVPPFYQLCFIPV
Cytochrome P450 2C19, sequence (P33261 whole entry): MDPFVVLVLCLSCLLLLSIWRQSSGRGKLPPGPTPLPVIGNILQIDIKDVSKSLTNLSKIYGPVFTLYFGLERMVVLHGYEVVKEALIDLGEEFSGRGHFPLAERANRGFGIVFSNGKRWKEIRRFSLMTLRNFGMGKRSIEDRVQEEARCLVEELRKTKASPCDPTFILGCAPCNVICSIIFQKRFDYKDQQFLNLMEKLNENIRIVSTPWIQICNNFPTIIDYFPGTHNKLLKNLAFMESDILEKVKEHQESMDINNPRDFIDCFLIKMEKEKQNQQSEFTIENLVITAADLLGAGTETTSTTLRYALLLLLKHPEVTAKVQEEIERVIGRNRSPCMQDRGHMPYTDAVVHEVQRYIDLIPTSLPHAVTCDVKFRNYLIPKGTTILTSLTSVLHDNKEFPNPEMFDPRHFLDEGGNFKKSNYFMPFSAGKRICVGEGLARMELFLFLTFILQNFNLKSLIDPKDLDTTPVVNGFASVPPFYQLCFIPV
Cytochrome P450 3A4, sequence (P08684 whole entry): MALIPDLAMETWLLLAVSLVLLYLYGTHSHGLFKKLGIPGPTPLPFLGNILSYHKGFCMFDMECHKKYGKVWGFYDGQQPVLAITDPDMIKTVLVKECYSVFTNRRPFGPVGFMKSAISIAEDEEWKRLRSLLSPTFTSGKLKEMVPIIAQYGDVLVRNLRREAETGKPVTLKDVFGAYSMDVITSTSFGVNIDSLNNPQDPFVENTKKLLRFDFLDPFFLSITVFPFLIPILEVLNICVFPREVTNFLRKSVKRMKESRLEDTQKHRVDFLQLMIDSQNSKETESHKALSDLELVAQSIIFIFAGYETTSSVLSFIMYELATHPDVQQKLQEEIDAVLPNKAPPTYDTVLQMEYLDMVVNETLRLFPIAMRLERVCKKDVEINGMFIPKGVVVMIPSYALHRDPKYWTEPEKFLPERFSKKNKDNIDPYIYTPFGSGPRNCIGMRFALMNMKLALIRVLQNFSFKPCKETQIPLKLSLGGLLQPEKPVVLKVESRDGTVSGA
Cytochrome P450 2D6, sequence (P10635 whole entry): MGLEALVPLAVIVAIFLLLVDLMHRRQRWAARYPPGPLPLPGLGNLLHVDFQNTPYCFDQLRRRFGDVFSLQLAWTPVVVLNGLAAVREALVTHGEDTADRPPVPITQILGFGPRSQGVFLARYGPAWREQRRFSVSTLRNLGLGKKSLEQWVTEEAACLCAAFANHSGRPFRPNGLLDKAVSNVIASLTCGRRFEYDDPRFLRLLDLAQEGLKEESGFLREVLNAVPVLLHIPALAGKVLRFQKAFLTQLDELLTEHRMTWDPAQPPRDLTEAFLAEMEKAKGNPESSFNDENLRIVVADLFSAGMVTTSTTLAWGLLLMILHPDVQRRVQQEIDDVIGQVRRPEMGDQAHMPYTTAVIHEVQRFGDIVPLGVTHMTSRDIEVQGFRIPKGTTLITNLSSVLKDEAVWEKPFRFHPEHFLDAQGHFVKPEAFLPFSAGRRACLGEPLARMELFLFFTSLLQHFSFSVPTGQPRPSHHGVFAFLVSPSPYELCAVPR

Regarding `Cc1c(CCC(=O)O)ccc(OCc2c(C(F)(F)F)ccn2-c2ccc(Cl)cc2)c1C`, the Stability result in data set [1] is given as “Stable”.
Same read-out and setting: the value for `Cc1c(CCC(=O)O)ccc(OCc2cccn2-c2ccc(Br)cc2)c1C` was “Unstable”.
Usually EC50 stands for the concentration giving half of the maximal effect. In the case of `O=C(O)CCc1cc(F)c(OCc2c(C(F)(F)F)ccn2-c2ccccc2)c(F)c1`, in data set [2], the EC50 fell in the range of 100 to 101 nM.
With `COc1ccc(-n2ccc(C(F)(F)F)c2COc2c(F)cc(CCC(=O)O)cc2F)cc1`, in [2], the EC50 came out at 184 nM.
On the same count and under the same terms, with `COC(=O)CCc1cc(F)c(OCc2c(C(F)(F)F)ccn2-c2ccc(Cl)cc2)c(F)c1` the figure was above 5000 nM.
In general, half-life refers to how long it takes for the measured level to halve. A higher half-life goes with slow decline. Consider `CCc1ccc(-n2ccc(C(F)(F)F)c2COc2ccc(CCC(=O)O)c(F)c2F)cc1`, for which the INH on Cytochrome P450 3A4 is above 10 µM; on Cytochrome P450 2D6, above 10 µM; at Cytochrome P450 1A2 it was above 10 µM; on Cytochrome P450 2C9 it was 7 µM; on Cytochrome P450 2C19 it was 9 µM. In addition, the values for the half-life in [3], in data set [4] and in data set [5] were 15 min, 7 min and below 4 min, respectively. Also, the fraction unbound in data set [6] is 0.0002; in [7], 0.0014; in data set [8], 0.0008.
As to `CN(CCOc1ccc(CC2SC(=O)NC2=O)cc1)c1ccccn1` (centres undefined) [ROSIGLITAZONE], the Activity was 188 mg/dL with Mus musculus [9]; 148 mg/dL in the data set on Mus musculus [10]; -36.6 mg/dL with Mus musculus [11]; 15956 pg/mL in the data set on Mus musculus [12]; 1348 pg/mL with Mus musculus [13]; -5970 pg/mL with Mus musculus [14].
Turning to `Cc1ccc(-n2ccc(C(F)(F)F)c2COc2c(F)cc(CCC(=O)O)cc2F)cc1`, the INH at Cytochrome P450 3A4 is above 10 µM; on Cytochrome P450 2D6, above 10 µM; at Cytochrome P450 1A2, above 10 µM; on Cytochrome P450 2C9, 4.2 µM; at Cytochrome P450 2C19 it was above 10 µM. Further, the half-life in data set [3] is 7 min; in data set [4], 85 min; in data set [5], below 4 min. In addition, the fraction unbound in data set [6] was 0.0008; in [7], 0.0041; in data set [8] it was 0.0015.
With `O=C(O)CCc1ccc(OCc2c(C(F)(F)F)ccn2-c2ccc(Cl)cc2)c(F)c1F`, in [1], the Stability result was “Stable”.
